KLK5 inh = kallikrein 5 (human) inhibition; recombinant hK5, fluorogenic AMC substrate cleavage; 0.59% of 210,000 active; Q9Y337; inhibition, % at 5 µM;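 active = inhibition of 40% or more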;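 note: 0% = enzyme controls without compound and 100% = no-enzyme blanks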
FXIIa inh 1536 = factor XIIa (human) inhibition; inhibition, % at 5 µM; P00748; AID 800; 0.3% of 220,000 active; purified FXIIa, Boc-QGR-AMC fluorogenic substrate, 2 h; in the data active = inhibition above about 40%;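 note: 0% = enzyme with no compound and 100% = blank without enzyme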
Target sequence (P00748 20-372 limits assumed): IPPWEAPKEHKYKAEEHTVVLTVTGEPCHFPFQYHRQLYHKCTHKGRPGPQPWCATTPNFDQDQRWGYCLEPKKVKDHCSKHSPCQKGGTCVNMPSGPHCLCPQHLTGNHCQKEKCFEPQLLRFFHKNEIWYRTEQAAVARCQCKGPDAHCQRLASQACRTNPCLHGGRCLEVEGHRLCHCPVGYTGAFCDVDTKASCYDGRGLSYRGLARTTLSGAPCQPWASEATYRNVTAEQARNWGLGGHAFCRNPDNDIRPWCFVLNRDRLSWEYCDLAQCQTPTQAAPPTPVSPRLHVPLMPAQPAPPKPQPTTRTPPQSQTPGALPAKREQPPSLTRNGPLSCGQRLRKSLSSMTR
Target sequence (P00748 373-615 limits assumed): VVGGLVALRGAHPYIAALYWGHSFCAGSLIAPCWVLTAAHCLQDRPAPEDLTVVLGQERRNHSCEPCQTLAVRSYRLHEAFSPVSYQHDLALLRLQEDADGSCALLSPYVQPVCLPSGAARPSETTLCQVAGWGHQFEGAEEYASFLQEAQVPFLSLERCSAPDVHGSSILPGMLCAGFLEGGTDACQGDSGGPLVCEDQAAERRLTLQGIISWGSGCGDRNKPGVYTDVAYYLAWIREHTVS
FXIa inh = inhibitors of human coagulation factor XIa; P03951; inhibition, % at 5 µM; 0.14% of 220,000 active; purified FXIa, Boc-Glu-Ala-Arg-AMC fluorogenic substrate;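 active = inhibition of at least 40%; inactive = inhibition below 40%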;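 note: fluorescence of freed AMC excited at 355 nm; 0% = enzyme without compound and 100% = no enzyme blank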
TbHK1 inh = blocks Trypanosoma brucei hexokinase 1 activity | recombinant TbHK1, G6PDH-coupled NADH A340 | inhibition, % at 10 µM | 0.11% of 220,000 active;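 active = inhibition of 50% or more in the single-dose primary screen; inactive = inhibition below 50%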
thrombin 1536 = blocks human thrombin protease activity; P00734; alpha-thrombin, Boc-VPR-AMC fluorogenic substrate cleavage; inhibition, % at 5 µM; 0.26% of 220,000 active;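 active = inhibition at or above 40%; inactive = inhibition below 40%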;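 note: 0% = enzyme with no compound and 100% = wells without enzyme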
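System: Human alpha-thrombin protein | Medium: pH 7.5 Tris (50 mM) with NaCl 150 mM, Tween 20 0.05% | Times: Enzyme reaction carried out at room temperature | Detection: AMC fluorescence, 355/460 nm | Evaluation: Percent inhibition scaled between no-compound controls and no-enzyme blanks | Benchmarks: Enzyme without compound as high, wells lacking enzyme as low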
Numbers without * were called inactive; . = no result shown. Only some compounds are listed: those with a hit (about 1.1% of all), similar ones and a draw of the others.

SMILES | KLK5 inh | FXIIa inh 1536 | FXIa inh | TbHK1 inh | thrombin 1536
Oc1ccc(Cl)cc1/C=C/c1ccc2cccc(O)c2n1 | 34 | 39 | 33 | 9 | 49*
CC(C)C(NS(=O)(=O)c1ccccc1)C(=O)OCc1cc([N+](=O)[O-])cc2c1OCOC2 (centres undefined) | 39 | 7 | 11 | -3 | 48*
CCN(Cc1ccccc1)c1ccc(/C=N/NS(=O)(=O)c2ccc(C)c([N+](=O)[O-])c2)cc1 | -8 | -3 | -4 | -19 | -4
Cc1cc(F)ccc1N1CCC(N2CCN(CCC(C)C)C(CCO)C2)CC1 (centres undefined) | 42* | 28 | 40 | 7 | 45*
COc1cccc(C2C([N+](=O)[O-])=C(N)Oc3cc(C)oc(=O)c32)c1 (centres undefined) | -1 | 7 | 0 | -10 | -9
Cc1ccc(Nc2nc(CSc3nnc(-c4ccc(F)cc4)n3C)cs2)cc1 | -18 | 12 | 5 | 24 | 0
CS(=O)(=O)c1ccc(-c2nn[nH]n2)cc1 | -8 | 1 | -4 | 14 | -5
CC(=O)N1CCN(S(=O)(=O)c2ccc(Cl)cc2F)CC1 | -4 | 8 | 9 | -1 | -5
c1csc(-c2nc3ccccc3[nH]2)c1 | 4 | 43* | 7 | -9 | 13
Clc1ccc(-c2ccccc2)nn1 | 45* | 5 | -9 | -3 | -6
CC(=O)Nc1ccc(S(=O)(=O)NNC(=O)COc2ccc(Cl)cc2Cl)cc1 | 20 | 21 | 44* | -1 | 22
CC(=O)NC(=S)Nc1ccc(N2CCOCC2)c(S(=O)(=O)Nc2cc(Cl)ccc2Cl)c1 | -15 | 0 | -2 | -5 | 1
Cc1ccc(NC(=S)Nc2cccc3cnccc23)cc1 | -3 | 4 | -2 | -4 | -1
CC(NC(=O)C(c1ccccc1)c1ccccc1)C(=O)N1CCCCC1 (centres undefined) | 7 | 10 | 7 | 9 | 31
COC(=O)c1scc(C)c1NC(=O)Cc1ccccc1 | 70* | 3 | 3 | 4 | 4
O=C(Nc1ccc(Cl)cc1)C1CCCN(S(=O)(=O)c2cnc[nH]2)C1 (centres undefined) | -4 | 15 | 7 | 0 | 2
CCc1ccc(NC(=O)CCn2cccc2)cc1 | 15 | 14 | 41* | 3 | 11
CCC(C)/C(C)=N/NC(=O)CSc1nc2ccccc2[nH]1 (centres undefined) | 2 | 9 | -1 | 3 | -2
CCc1ccc2c(c1)cc(C)c1nnc(SCC(=O)Nc3cc(OC)c(OC)cc3C(=O)O)n12 | . | 6 | 4 | -14 | -4
Cc1cc(-c2ccccc2)n[nH]1 | 16 | 17 | 12 | 3 | 10
O=C(CCN1C(=O)C2C3C=CC(C3)C2C1=O)NC1CCCc2ccccc21 (centres undefined) | 53* | 23 | 13 | 0 | 14
O=C(COC(=O)C12CC3CC(CC(O)(C3)C1)C2)NCCc1ccc(Cl)cc1 | 0 | 8 | -2 | 0 | 101*
CCc1nnc(NC(=O)CSc2nc3c(cc2C#N)CCCC3)s1 | 49* | 3 | 1 | 2 | 12
COc1cccc(-c2nn(-c3ccccc3)cc2CN(C)C(C)c2ccon2)c1 (centres undefined) | 46* | 33 | 27 | 1 | 26
O=C(Nc1cc(Cl)cc(Cl)c1)c1cnn2cccnc12 | 69* | 18 | 12 | -6 | 24
SMILES | KLK5 inh | FXIIa inh 1536 | FXIa inh | TbHK1 inh | thrombin 1536
Cc1[nH]c2ccccc2c1C(=O)COC(=O)Cn1c(C)nc2ccccc21 | 52* | 32 | 39 | -7 | 20
CCOC(=O)C(C(=O)NCc1cccc(OC)c1)c1ncc(C(F)(F)F)cc1Cl (centres undefined) | 36 | 45* | 19 | 5 | 25
CCOCCn1c(-c2ccc(OC)cc2)nc2ccccc21 | 42* | 54* | 18 | 0 | 19
O=C(Nc1ccccc1N1CCOCC1)c1cc(Br)c(Br)s1 | 17 | 6 | 1 | -2 | -1
CC(=O)c1cccc(N(C(=O)CNC(=O)c2ccco2)C(C(=O)NCc2ccco2)c2ccccc2)c1 (centres undefined) | 1 | 6 | -2 | -1 | -5
Cc1ccc(NC(=O)N(CCC#N)Cc2ccccc2)cc1 | -7 | 3 | -4 | -4 | -2
Cn1c(N)c(C#N)c2c(c1=S)COC(C)(C)C2 | -12 | 12 | 0 | -14 | -11
O=C1C[C@H]2[C@H](CO)[C@@H](OC(=O)c3ccc(-c4ccccc4)cc3)C[C@H]2O1 | 72* | 10 | 17 | 1 | 19

Source: PubChem (several laboratories)
